Results reported in paper PMC8995271 (Targeted Oncology, 2022).
Entries after “also recorded” stand apart in the source; their conditions may differ. Read-outs that look alike come from different tables or passages of the source.

Tests used:
[1] = tested on: HER2; conditions: read-out: half maximal inhibitory concentration for inhibiting the phosphorylation of HER2; ref [17], [23]–[26]; cited from earlier work
[2] = cited from earlier work
[3] = tested on: HER1; conditions: read-out: half maximal inhibitory concentration for inhibiting the phosphorylation of HER1; ref [17], [23]–[26]; cited from earlier work
[4] = tested on: HER4; conditions: read-out: half maximal inhibitory concentration for inhibiting the phosphorylation of HER4; ref [17], [23]–[26]; cited from earlier work
[5] = Paclitaxel pharmacokinetics in patients, cycle 1 day 1 and day 8; assay type: in vivo, human; conditions: for AUC(0-t): human, plasma, mean AUC0–24h of paclitaxel, cycle 1 day 1
[6] = Phase Ib dose-limiting toxicities and MTD determination; assay type: in vivo, human
[7] = Treatment-related adverse events; assay type: in vivo, human
[8] = tested on: advanced or metastatic solid tumors; test: Tumor response; assay type: in vivo, human
[9] = Varlitinib plasma pharmacokinetics in patients, cycle 1; assay type: in vivo; conditions: human, oral, mean AUC0–24h, cohorts pooled
Procedure, shortened: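 Blood samples taken in cycle 1 from patients on intermittent (4 days on/3 off) oral twice-daily varlitinib with weekly chemotherapy ± trastuzumab. Sampling was on cycle 1 day 5 at 0, 0.5, 1, 2, 5, 7 and 24 h after the varlitinib dose.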

[10] = cited from earlier work; remark: listed apart in the source
[11] = cohort A2: varlitinib 400 mg BD continuous + carboplatin + paclitaxel
[12] = cohort B (varlitinib + paclitaxel), n = 1

In the case of `CS(=O)(=O)CCNCc1ccc(-c2ccc3ncnc(Nc4ccc(OCc5cccc(F)c5)c(Cl)c4)c3c2)o1` [lapatinib], the IC50 [1] is listed as […], the “grade 3 and 4 diarrhea rate” value ([2]; combination of lapatinib and capecitabine) is listed as 12% and the “grade 3 and 4 diarrhea rate” value ([2]; combination of lapatinib and letrozole) is listed as 8%.
In the case of `CCOc1cc2ncc(C#N)c(Nc3ccc(OCc4ccccn4)c(Cl)c3)c2cc1NC(=O)/C=C/CN(C)C` [neratinib, reference compound], the IC50 [3] is listed as 12 nM, the IC50 [1] is listed as 39 nM and the IC50 [4] is listed as 19 nM.
`CC(=O)O[C@H]1C(=O)[C@@]2(C)[C@H]([C@H](OC(=O)c3ccccc3)[C@]3(O)C[C@H](OC(=O)[C@H](O)[C@@H](NC(=O)c4ccccc4)c4ccccc4)C(C)=C1C3(C)C)[C@]1(OC(C)=O)CO[C@@H]1C[C@@H]2O` [paclitaxel, reference compound] gave an AUC(0-t) ([5]; varlitinib 300-mg intermittent dosing cohorts (A4, B1, C1)) of 5010 ± 1860 ng·h/mL and an AUC(0-t) ([5]; varlitinib 400-mg intermittent dosing cohorts (A3, B2)) of 6130 ± 2050 ng·h/mL.
In the case of `C[C@@H]1COC(Nc2ccc3ncnc(Nc4ccc(OCc5nccs5)c(Cl)c4)c3c2)=N1` [varlitinib], the “DLT in cycle 1 (type = number of patients)” value [6, 11] is reported as “Febrile neutropenia = 3”, the “Number with DLTs” value [6, 11] is reported as 3/5 and the “Number with DLTs” value ([6]; cohort A3: varlitinib 400 mg BD intermittent + carboplatin + paclitaxel) is reported as 2/4. The “Number with DLTs” value ([6]; cohort A4: varlitinib 300 mg BD intermittent + carboplatin + paclitaxel) was 2/6, the “DLT G3/4 neutropenia, patients” value ([6]; cohort A (varlitinib + carboplatin + paclitaxel), n = 6 of 18) was 33.3% and the “Number with DLTs” value ([6]; cohort B1: varlitinib 300 mg BD intermittent + weekly paclitaxel) was 0/6. The “DLT in cycle 1 (type = number of patients)” value ([6]; cohort B2: varlitinib 400 mg BD intermittent + paclitaxel) was “Febrile neutropenia = 1; also recorded: G3 transaminitis =1”, the “Number with DLTs” value ([6]; cohort B2: varlitinib 400 mg BD intermittent + weekly paclitaxel) was 2/4 and the “DLT in cycle 1 (type = number of patients)” value ([6]; cohort B3: varlitinib 300 mg BD continuous + paclitaxel) was “G3 diarrhea = 1”. The “Number with DLTs” value ([6]; cohort B3: varlitinib 300 mg BD continuous + weekly paclitaxel) was 4/6, the “DLT G3 diarrhea, patients” value [6, 12] was 6.25% and the “DLT G3 transaminitis, patients” value [6, 12] was 6.25%. For the same molecule, the “DLT G3/4 neutropenia, patients” value ([6]; cohort B (varlitinib + paclitaxel), n = 3 of 16) was 18.8%, the “recommended phase II dose of varlitinib for the triplet combination” value ([6]; intermittently, with weekly paclitaxel and 3-weekly subcutaneous trastuzumab 600 mg) was 300 mg and the “all grade pneumonitis rate” value [7] was 5.4%. The “patients with reduction in left ventricular ejection fraction or cardiomyopathy” value ([7]; all cohorts) was “None”, the treatment-related mortality ([7]; all cohorts) was “no treatment-related mortality” and the “any grade AE diarrhea” value ([7]; overall, all cohorts (n = 37)) was 70.2%. For the same molecule, the “any grade AE fatigue” value ([7]; overall, all cohorts (n = 37)) was 67.5%, the “any grade AE neutropenia” value ([7]; overall, all cohorts (n = 37)) was 45.9% and the “grade 3 and above AE hyponatremia” value ([7]; overall, all cohorts (n = 37)) was 16.2%. The “grade 3 and above AE hypophosphatemia” value ([7]; overall, all cohorts (n = 37)) was 13.5%, the “grade 3 and above AE neutropenia” value ([7]; overall, all cohorts (n = 37)) was 40.5% and the “median duration on study treatment” value ([8]; all patients, range 0.1–17.1 months) was 3.0 months. The “median PFS” value ([8]; all patients, range 0.3–17.1 months) was 3.7 months, the overall response rate ([8]; entire cohort, 11/37) was 29.7% and the partial response rate ([8]; excluding the two subjects with non-metastatic breast cancer, 10/30) was 33.3%. The stable disease ([8]; excluding the two subjects with non-metastatic breast cancer, 13/30) was 43.3%, the “stable disease as best response” value ([8]; patients evaluable for response, 13/31) was 41.9% and the “median duration on study treatment” value ([8]; patients who achieved a partial response, range 2.2–17.1 months) was 5.0 months. The objective responses ([8]; varlitinib 300 mg continuous, 1/5 evaluable) was 20%, the objective responses ([8]; varlitinib 300 mg intermittent, 4/14 evaluable) was 28.6% and the objective responses ([8]; varlitinib 400 mg continuous, 2/5 evaluable) was 40%. The objective responses ([8]; varlitinib 400 mg intermittent, 3/6 evaluable) was 50%, the objective responses ([8]; varlitinib 500 mg continuous, 1/1 evaluable) was 100% and the AUC(0-t) ([9]; 300-mg intermittent dosing) was 44000 ng·h/mL. The AUC(0-t) ([9]; 400-mg intermittent dosing) was 75600 ng·h/mL, the “effect of varlitinib on the pharmacokinetics (Cmax, AUC) of paclitaxel” value ([5]; paclitaxel 80 mg/m^2 weekly) was “Varlitinib was well tolerated and did not significantly affect the pharmacokinetics of paclitaxel” and the IC50 [3] was 7 nM. For the same molecule, the IC50 [1] was 2 nM, the IC50 [4] was 4 nM and the “maximum tolerated dose (MTD)” value ([10]; monotherapy (ARRAY 543-103), continuous dose twice a day) was 500 mg. For the same molecule, the median half-life ([10]; reported in other studies) was 5 to 7 h and the “febrile neutropenia, patients” value ([10]; varlitinib in combination with 3-weekly docetaxel, phase I study) was 7%.
